From ChEMBL document CHEMBL3414564, “3'-functionalized adamantyl cannabinoid receptor probes” (J Med Chem, 2015)
Active and inactive are the calls of the source. The calls are words filed in the database; no cut-off is given here.

Assays:
[1] = target: T1, Cannabinoid receptor 2 (Homo sapiens, UniProt P34972); experiment: Covalent binding affinity to human CB2 receptor expressed in HEK293 cell membranes assessed as covalent labeling at 10 times Ki level incubated for 30 mins at 37 degC followed by UV irradiation by [3H]CP-55,940 radioligand binding assay
T1 sequence (P34972 whole entry): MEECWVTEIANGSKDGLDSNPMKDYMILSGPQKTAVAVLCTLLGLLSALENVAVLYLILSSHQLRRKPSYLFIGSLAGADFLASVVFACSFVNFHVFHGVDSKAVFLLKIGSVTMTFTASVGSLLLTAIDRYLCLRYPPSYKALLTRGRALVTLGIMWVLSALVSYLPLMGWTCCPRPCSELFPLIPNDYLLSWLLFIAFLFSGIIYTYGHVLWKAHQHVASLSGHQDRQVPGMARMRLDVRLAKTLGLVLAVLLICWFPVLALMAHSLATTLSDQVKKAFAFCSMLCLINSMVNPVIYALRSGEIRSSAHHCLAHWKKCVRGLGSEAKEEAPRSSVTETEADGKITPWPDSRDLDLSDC
How it was run: (§1)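 Membranes were incubated with azido ligand at 10× its Ki for 30 min at 37 °C with gentle agitation, then given UV at 254 nm for 1 min. They were washed twice with 1% BSA in TME and once with TME, and pelleted. A blank membrane sample was run in parallel. Bmax came from [3H]CP-55,940 saturation binding at 0.5–23.8 nM with 25 μg protein, 1 h at 30 °C. Nonspecific binding was taken with 4 μM unlabeled CP-55,940. Labeling % = (Bmax control − Bmax ligand)/Bmax control × 100.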

[2] = target: T2, Cannabinoid receptor 1 (Rattus norvegicus, UniProt P20272); experiment: Agonist activity at rat CB1 receptor expressed in HEK293 cells assessed as inhibition of forskolin-induced cAMP accumulation incubated for 60 mins
T2 sequence (P20272 whole entry): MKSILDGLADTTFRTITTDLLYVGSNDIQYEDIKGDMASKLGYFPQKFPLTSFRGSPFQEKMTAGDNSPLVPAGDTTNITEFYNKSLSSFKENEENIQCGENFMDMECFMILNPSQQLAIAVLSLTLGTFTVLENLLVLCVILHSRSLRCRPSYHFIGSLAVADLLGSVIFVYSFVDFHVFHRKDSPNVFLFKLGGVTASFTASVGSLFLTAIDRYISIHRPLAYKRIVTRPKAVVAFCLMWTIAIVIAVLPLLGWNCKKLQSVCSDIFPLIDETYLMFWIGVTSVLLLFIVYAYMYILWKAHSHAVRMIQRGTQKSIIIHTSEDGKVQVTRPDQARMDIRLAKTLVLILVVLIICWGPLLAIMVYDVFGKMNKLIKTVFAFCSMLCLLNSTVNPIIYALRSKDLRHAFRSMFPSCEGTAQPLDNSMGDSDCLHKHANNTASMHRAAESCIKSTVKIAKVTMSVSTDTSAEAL

[3] = target: Cannabinoid receptor 1 (Rattus norvegicus) (UniProt P20272); experiment: Agonist activity at rat CB1 receptor expressed in HEK293 cells assessed as inhibition of forskolin-induced cAMP accumulation incubated for 60 mins relative to 500 nM CP-55,940; format: functional, cell-based
Sequence of Cannabinoid receptor 1 (Rattus norvegicus) (P20272 whole entry): as above

[4] = target: T2, Cannabinoid receptor 1; experiment: Displacement of [3H]CP-55,940 from CB1 receptor in rat brain membranes; format: cell membranes, Membrane
How it was run: (§2)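 Competition binding against [3H]CP-55,940 on rat brain membranes (CB1) or on membranes of HEK293 cells expressing mouse or human CB2. IC50 by nonlinear regression, converted to Ki. For isothiocyanates the value is an apparent Ki (Ki*), which depends on pretreatment time. Triplicate points; mean of three independent experiments.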

[5] = target: T1, Cannabinoid receptor 2; experiment: Displacement of [3H]CP-55,940 from human CB2 receptor expressed in HEK293 cell membranes; how it was run: as §2
[6] = target: Cannabinoid receptor 1 (Rattus norvegicus) (UniProt P20272); experiment: Covalent binding affinity to CB1 receptor in rat brain membranes assessed as covalent labeling at 10 times Ki level incubated for 30 mins at 37 degC followed by UV irradiation by [3H]CP-55,940 radioligand binding assay; format: cell membranes; details: Membrane; how it was run: as §1
[7] = target: T1, Cannabinoid receptor 2; experiment: Inverse agonist activity at human CB2 receptor expressed in HEK293 cells assessed as inhibition of forskolin-induced cAMP accumulation incubated for 60 mins relative to 500 nM CP-55,940; format: functional, cell-based
[8] = target: Cannabinoid receptor 2 (Mus musculus, UniProt P47936); experiment: Displacement of [3H]CP-55,940 from mouse CB2 receptor expressed in HEK293 cell membranes; how it was run: as §2
Sequence of Cannabinoid receptor 2 (Mus musculus, UniProt P47936) (P47936 whole entry): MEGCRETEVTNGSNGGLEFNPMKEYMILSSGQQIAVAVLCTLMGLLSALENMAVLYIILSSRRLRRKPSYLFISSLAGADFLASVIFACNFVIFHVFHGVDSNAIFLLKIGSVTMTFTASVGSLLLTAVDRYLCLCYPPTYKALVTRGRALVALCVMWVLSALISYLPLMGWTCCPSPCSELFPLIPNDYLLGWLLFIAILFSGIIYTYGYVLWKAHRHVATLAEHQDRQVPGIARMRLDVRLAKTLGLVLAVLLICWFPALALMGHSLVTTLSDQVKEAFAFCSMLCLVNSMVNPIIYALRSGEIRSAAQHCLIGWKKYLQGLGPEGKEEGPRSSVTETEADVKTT

[9] = target: T1, Cannabinoid receptor 2; experiment: Inverse agonist activity at human CB2 receptor expressed in HEK293 cells assessed as inhibition of forskolin-induced cAMP accumulation incubated for 60 mins; format: functional, cell-based
How it was run: (§3)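 Forskolin-stimulated cAMP in HEK293 cells stably expressing rCB1 or hCB2, detached non-enzymatically and washed in HBSS, 1000–1500 cells/well. Compound series given in stimulation buffer with 2 μM forskolin (final), 30 min at room temperature. Eu-cAMP tracer and anti-cAMP TR-FRET detection reagents were then added for 60 min at room temperature. EC50 by nonlinear regression; two independent experiments in triplicate.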

[10] = target: T1, Cannabinoid receptor 2; experiment: Activity at human CB2 receptor expressed in HEK293 cells assessed as inhibition of forskolin-induced cAMP accumulation up to 3 uM incubated for 60 mins; format: functional, cell-based; how it was run: as §3
[11] = target: T2, Cannabinoid receptor 1; experiment: Displacement of [3H]CP-55,940 from CB1 receptor in rat brain membranes incubated for 60 mins; format: cell membranes, Membrane
How it was run: (§4)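 Competition binding on rat brain membranes (CB1) against [3H]CP-55,940. Membranes were pretreated with the covalently reacting isothiocyanate ligand for the stated time (15, 30, 60 or 90 min) before the binding step. IC50 came from nonlinear regression and was converted to Ki. Values are reported as a time-dependent apparent Ki (Ki*).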

[12] = target: T2, Cannabinoid receptor 1; experiment: Displacement of [3H]CP-55,940 from CB1 receptor in rat brain membranes incubated for 15 mins; format: cell membranes, Membrane; how it was run: as §4
[13] = target: T2, Cannabinoid receptor 1; experiment: Displacement of [3H]CP-55,940 from CB1 receptor in rat brain membranes incubated for 90 mins; format: cell membranes, Membrane; how it was run: as §4
[14] = target: T2, Cannabinoid receptor 1; experiment: Displacement of [3H]CP-55,940 from CB1 receptor in rat brain membranes incubated for 30 mins; format: cell membranes, Membrane; how it was run: as §4
[15] = target: Cannabinoid receptor 1 (Rattus norvegicus) (UniProt P20272); experiment: Binding affinity to CB1 receptor in rat brain membranes assessed as receptor occupancy at 10 times Ki level incubated for 60 mins by [3H]CP-55,940 radioligand binding assay; format: cell membranes; details: Membrane
How it was run: (§5)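 Rat brain CB1 membranes were pretreated with isothiocyanate ligand at 10× its Ki at 37 °C for 15, 30 or 60 min. The control was 60 min without ligand. Unbound ligand was removed by BSA/TME washes and centrifugation. Bmax came from [3H]CP-55,940 saturation binding at 0.5–23.8 nM, 25 μg protein, 1 h at 30 °C, with 4 μM unlabeled CP-55,940 for nonspecific binding. Irreversible occupancy = percent Bmax reduction.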

[16] = target: Cannabinoid receptor 1 (Rattus norvegicus) (UniProt P20272); experiment: Irreversible binding affinity to CB1 receptor in rat brain membranes assessed as receptor occupancy at 10 times Ki level incubated for 30 mins by [3H]CP-55,940 radioligand binding assay; format: cell membranes; details: Membrane; how it was run: as §5
[17] = target: Cannabinoid receptor 1 (Rattus norvegicus) (UniProt P20272); experiment: Irreversible binding affinity to CB1 receptor in rat brain membranes assessed as receptor occupancy at 10 times Ki level incubated for 15 mins by [3H]CP-55,940 radioligand binding assay; format: cell membranes; details: Membrane; how it was run: as §5

| SMILES | Activity [1] | EC50 [2] | Emax [3] | Ki ([4]; read-out: Ki) | Ki ([5]; read-out: Ki) | Activity [6] | Emax [7] | Ki ([8]; read-out: Ki) | EC50 [9] | Activity [10] | other results |
| --- | --- | --- | --- | --- | --- | --- | --- | --- | --- | --- | --- |
| CC1(C)Oc2cc([C@]34CC5CC(C[C@@](CC#N)(C5)C3)C4)cc(O)c2[C@@H]2C[C@H](O)CC[C@H]21 | inactive | 5.4 nM | 78% | 2.6 nM | 4.6 nM | inactive | -78% | 4.4 nM | 83.1 nM |  |  |
| CC1(C)Oc2cc([C@]34CC5CC(C[C@@](N=[N+]=[N-])(C5)C3)C4)cc(O)c2[C@@H]2C[C@H](O)CC[C@H]21 | 26% | 4.4 nM | 73% | 18.6 nM | 24.8 nM | 61% |  | 38.4 nM |  | inactive |  |
| CC1(C)Oc2cc([C@]34CC5CC(C[C@@](CN)(C5)C3)C4)cc(O)c2[C@@H]2C[C@H](O)CC[C@H]21 |  |  |  | > 1000 nM | > 1000 nM |  |  | > 1000 nM |  |  |  |
| CC1(C)Oc2cc([C@]34CC5CC(C[C@@](N)(C5)C3)C4)cc(O)c2[C@@H]2C[C@H](O)CC[C@H]21 |  |  |  | > 1000 nM | > 1000 nM |  |  | > 1000 nM |  |  |  |
| CC1(C)Oc2cc([C@]34CC5CC(C[C@@](C(N)=O)(C5)C3)C4)cc(O)c2[C@@H]2C[C@H](O)CC[C@H]21 |  |  |  | 297 nM | 337 nM |  |  | 947 nM |  |  |  |
| CC1(C)Oc2cc([C@]34CC5CC(C[C@@](CN=C=S)(C5)C3)C4)cc(O)c2[C@@H]2C[C@H](O)CC[C@H]21 | 74% | 0.8 nM | 94% |  |  | 63% | -91% |  | > 400 nM |  | Ki ([4]; read-out: Ki(app)): 3 nM; Ki ([5]; read-out: Ki(app)): 10.3 nM; Ki ([8]; read-out: Ki(app)): 34.6 nM |
| CC1(C)Oc2cc([C@]34CC5CC(C[C@@](CN=[N+]=[N-])(C5)C3)C4)cc(O)c2[C@@H]2C[C@H](O)CC[C@H]21 | 60% | 2.4 nM | 45% | 4.4 nM | 9.6 nM | 67% |  | 26.4 nM |  | inactive |  |
| CC1(C)Oc2cc(C34CC5CC(CC(C5)C3)C4)cc(O)c2[C@@H]2C[C@H](O)CC[C@H]21 |  | 2.7 nM | 69% |  |  |  |  |  |  | inactive |  |
| CC1(C)Oc2cc([C@]34CC5CC(C[C@@](C#N)(C5)C3)C4)cc(O)c2[C@@H]2C[C@H](O)CC[C@H]21 |  | 95.2 nM | 82% | 45.8 nM | 4.2 nM |  | -93% | 2.8 nM | 90.7 nM |  |  |
| CC1(C)Oc2cc([C@]34CC5CC(C[C@@](C(=O)O)(C5)C3)C4)cc(O)c2[C@@H]2C[C@H](O)CC[C@H]21 |  |  |  | > 1000 nM | > 1000 nM |  |  | > 1000 nM |  |  |  |
| CC1(C)Oc2cc([C@]34CC5CC(C[C@@](N=C=S)(C5)C3)C4)cc(O)c2[C@@H]2C[C@H](O)CC[C@H]21 | 25% | 12 nM | 68% |  |  | 54% |  |  |  | inactive | Ki [11]: 35.4 nM; Ki [12]: 96 nM; Ki [13]: 35.7 nM; Ki [14]: 58.6 nM; Activity [15]: Active; Activity [16]: 54%; Ki ([4]; read-out: Ki(app)): 35.4 nM; Activity [17]: 26%; Ki ([5]; read-out: Ki(app)): 13.1 nM; Ki ([8]; read-out: Ki(app)): 31.7 nM |
| COC(=O)N[C@]12CC3CC(C1)C[C@](c1cc(O)c4c(c1)OC(C)(C)[C@@H]1CC[C@@H](O)C[C@@H]41)(C3)C2 |  | 1.6 nM | 71% | 29.1 nM | 8.4 nM |  | -74% | 2.1 nM | 15.8 nM |  |  |
